ChEMBL document CHEMBL5247578, “Effective synthesis of benzimidazoles-imidazo[1,2-a]pyrazine conjugates: A comparative study of mono-and bis-benzimidazoles for antitumor activity” (Eur J Med Chem, 2019)

Legend:
Type in all cases: functional
[1] = system: MDA-MB-468; assay: Antiproliferative activity against human MDA-MB-468 cells assessed as cell growth inhibition at 10 uM incubated for 48 hrs by sulforhodamine B assay relative to control
In short: (§1)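 NCI-60 single-dose screen at 10^-5 M. Cells grown in RPMI 1640 with 5% FBS and 2 mM L-glutamine, plated at 5,000–40,000 cells/well, and preincubated 24 h. Drug (DMSO stock) added and incubated 48 h at 37 °C, 5% CO2. Adherent cells fixed with cold TCA, stained with 0.4% SRB in 1% acetic acid, dye solubilized in 10 mM trizma base, A515 read. Percent growth taken against time-zero and untreated control.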

[2] = system: T47D; assay: Antiproliferative activity against human T47D cells assessed as cell growth inhibition at 10 uM incubated for 48 hrs by sulforhodamine B assay relative to control; in short: as §1
[3] = system: BT-549; assay: Antiproliferative activity against human BT-549 cells assessed as cell growth inhibition at 10 uM incubated for 48 hrs by sulforhodamine B assay relative to control
In short: (§2)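 Single-dose NCI-60 prescreen at 10^-5 M. Cells in RPMI 1640 with 5% FBS and 2 mM L-glutamine, seeded 5,000–40,000 cells/well with 24 h preincubation, then drug exposure for 48 h at 37 °C under 5% CO2. Growth read by SRB staining of TCA-fixed cells at 515 nm against time-zero and untreated controls. Negative growth values denote cell kill.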

[4] = system: DU-145; assay: Antiproliferative activity against human DU-145 cells assessed as cell growth inhibition at 10 uM incubated for 48 hrs by sulforhodamine B assay relative to control
In short: (§3)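 NCI-60 one-dose prescreen at 10^-5 M. Cells grown in RPMI 1640 with 5% FBS and 2 mM glutamine, preincubated 24 h, then exposed 48 h at 37 °C. Adherent lines TCA-fixed, SRB-stained, A515 read. Growth percent relative to time-zero and control; negative values mean cell kill.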

[5] = system: RXF 393; assay: Antiproliferative activity against human RXF 393 cells assessed as cell growth inhibition at 10 uM incubated for 48 hrs by sulforhodamine B assay relative to control; in short: as §1
[6] = system: SK-OV-3; assay: Antiproliferative activity against human SK-OV-3 cells assessed as cell growth inhibition at 10 uM incubated for 48 hrs by sulforhodamine B assay relative to control; in short: as §1
[7] = system: OVCAR-8; assay: Antiproliferative activity against human OVCAR-8 cells assessed as cell growth inhibition at 10 uM incubated for 48 hrs by sulforhodamine B assay relative to control; in short: as §1
[8] = system: OVCAR-5; assay: Antiproliferative activity against human OVCAR-5 cells assessed as cell growth inhibition at 10 uM incubated for 48 hrs by sulforhodamine B assay relative to control; in short: as §1
[9] = system: OVCAR-4; assay: Antiproliferative activity against human OVCAR-4 cells assessed as cell growth inhibition at 10 uM incubated for 48 hrs by sulforhodamine B assay relative to control; in short: as §1
[10] = system: UACC-62; assay: Antiproliferative activity against human UACC-62 cells assessed as cell growth inhibition at 10 uM incubated for 48 hrs by sulforhodamine B assay relative to control; in short: as §1
[11] = system: UACC-257; assay: Antiproliferative activity against human UACC-257 cells assessed as cell growth inhibition at 10 uM incubated for 48 hrs by sulforhodamine B assay relative to control; in short: as §1
[12] = system: SK-MEL-28; assay: Antiproliferative activity against human SK-MEL-28 cells assessed as cell growth inhibition at 10 uM incubated for 48 hrs by sulforhodamine B assay relative to control; in short: as §1
[13] = system: MDA-MB-435; assay: Antiproliferative activity against human MDA-MB-435 cells assessed as cell growth inhibition at 10 uM incubated for 48 hrs by sulforhodamine B assay relative to control; in short: as §1
[14] = system: SNB-75; assay: Antiproliferative activity against human SNB-75 cells assessed as cell growth inhibition at 10 uM incubated for 48 hrs by sulforhodamine B assay relative to control; in short: as §1
[15] = system: SNB-19; assay: Antiproliferative activity against human SNB-19 cells assessed as cell growth inhibition at 10 uM incubated for 48 hrs by sulforhodamine B assay relative to control; in short: as §1
[16] = system: KM12; assay: Antiproliferative activity against human KM12 cells assessed as cell growth inhibition at 10 uM incubated for 48 hrs by sulforhodamine B assay relative to control; in short: as §1
[17] = system: HT-29; assay: Antiproliferative activity against human HT-29 cells assessed as cell growth inhibition at 10 uM incubated for 48 hrs by sulforhodamine B assay relative to control; in short: as §1
[18] = system: HCT-15; assay: Antiproliferative activity against human HCT-15 cells assessed as cell growth inhibition at 10 uM incubated for 48 hrs by sulforhodamine B assay relative to control; in short: as §3
[19] = system: NCI-H460; assay: Antiproliferative activity against human NCI-H460 cells assessed as cell growth inhibition at 10 uM incubated for 48 hrs by sulforhodamine B assay relative to control; in short: as §1
[20] = system: NCI-H322M; assay: Antiproliferative activity against human NCI-H322M cells assessed as cell growth inhibition at 10 uM incubated for 48 hrs by sulforhodamine B assay relative to control; in short: as §1
[21] = system: NCI-H226; assay: Antiproliferative activity against human NCI-H226 cells assessed as cell growth inhibition at 10 uM incubated for 48 hrs by sulforhodamine B assay relative to control; in short: as §1
[22] = system: A549; assay: Antiproliferative activity against human A549 cells assessed as cell growth inhibition at 10 uM incubated for 48 hrs by sulforhodamine B assay relative to control; in short: as §2
[23] = system: K562; assay: Antiproliferative activity against human K562 cells assessed as cell growth inhibition at 10 uM incubated for 48 hrs by sulforhodamine B assay relative to control; in short: as §1
[24] = system: HL-60; assay: Antiproliferative activity against human HL-60 cells assessed as cell growth inhibition at 10 uM incubated for 48 hrs by sulforhodamine B assay relative to control; in short: as §3
[25] = system: CAKI-1; assay: Antiproliferative activity against human CAKI-1 cells assessed as cell growth inhibition at 10 uM incubated for 48 hrs by sulforhodamine B assay relative to control; in short: as §2
[26] = system: HOP-62; assay: Antiproliferative activity against human HOP-62 cells assessed as cell growth inhibition at 10 uM incubated for 48 hrs by sulforhodamine B assay relative to control; in short: as §3

Structure (SMILES) | inhibition at 10 µM [1] | inhibition at 10 µM [2] | inhibition at 10 µM [3] | inhibition at 10 µM [4] | inhibition at 10 µM [5] | inhibition at 10 µM [6] | inhibition at 10 µM [7] | inhibition at 10 µM [8] | inhibition at 10 µM [9] | inhibition at 10 µM [10] | inhibition at 10 µM [14] | inhibition at 10 µM [15] | inhibition at 10 µM [16] | inhibition at 10 µM [17] | inhibition at 10 µM [18] | inhibition at 10 µM [19] | inhibition at 10 µM [21] | inhibition at 10 µM [22] | inhibition at 10 µM [23] | inhibition at 10 µM [24] | other results
Brc1ccc(-c2cn3ccnc3c(-c3ccc4ncn(C5CCCCC5)c4c3)n2)cc1 | 33.7% | 55% | 35.1% | 5.66% | 34% | 6.44% | 13.2% | 8.95% | 10.5% | 46.9% | 34.5% | 18.3% | 23.3% | 20.9% | 35.8% | 13.2% | 23.3% | 15.3% | 59% | 23.2% | inhibition at 10 µM [11]: 7.3%; inhibition at 10 µM [12]: 28.3%; inhibition at 10 µM [13]: 58.4%; inhibition at 10 µM [20]: 4.21%
Clc1ccc(-c2cn3ccnc3c(-c3ccc4ncn(C5CCCCC5)c4c3)n2)cc1 | 10.6% | 27.6% | 23.8% |  | 6.73% | 6.14% | 3.78% | 0.84% | 4.57% | 30.5% | 31.1% | 15.8% | 10.6% | 16.4% | 15.5% | 4.14% | 19.4% | 11.6% | 44.5% | 15.6% | inhibition at 10 µM [11]: 5.44%; inhibition at 10 µM [12]: 12.1%; inhibition at 10 µM [13]: 36.7%
Fc1ccccc1-c1cn2ccnc2c(-c2ccc3ncn(C4CCCCC4)c3c2)n1 | 27.6% | 77.2% | 4.08% | 0.96% | 12.3% |  | 14.1% | 6.64% | 4.51% | 38.2% | 29.7% | 7.56% | 2.45% | 7.26% | 6.18% | 8.1% | 28.6% | 9.1% | 22.8% | 9.3% | 
c1ccc(Cn2cnc3ccc(-c4nc(-c5cccc6ccccc56)cn5ccnc45)cc32)cc1 |  | 73.8% |  |  |  |  | 6.22% | 1.83% | 7.88% | 12.9% | 16.2% | 5.12% | 11% | 18.6% | 8.2% | 3.8% |  | 7.31% |  |  | inhibition at 10 µM [25]: 27.1%; inhibition at 10 µM [20]: 1.34%; inhibition at 10 µM [26]: 14%
